From ChEMBL document CHEMBL2086380 (J Med Chem, 2012)
In brackets after ≈: the same amount, converted by molar mass. Values belong to the molecule of their own block, whether it stands above or below them. Activity calls are given as the source filed them. The rule behind the calls is not given here.

Experiments:
HCT-116 [1] = test: Antiproliferative activity against human HCT116 cells after 72 hrs by CellTiterGlo assay; conditions: HCT-116, 72 h
A-375 [2] = test: Antiproliferative activity against human A375 cells after 72 hrs by CellTiterGlo assay; conditions: A-375, 72 h
A-375 [3] = test: Ratio of EC50 for human HCT116 cells to EC50 for human A375 cells; format: functional
[4] = Plasma protein binding in rat; format: ADME, cell-free; conditions: read-out: PPB (converted)
[5] = Clearance in rat at 1 mg/kg, iv; format: ADME, organism-based; set-up: dose 1 mg/kg, route intravenous; conditions: in vivo
[6] = Half life in rat at 1 mg/kg, iv; format: ADME, organism-based; set-up: dose 1 mg/kg, route intravenous; conditions: in vivo
[7] = Volume of distribution at steady state in rat at 1 mg/kg, iv; format: ADME, organism-based; set-up: dose 1 mg/kg, route intravenous; conditions: in vivo, read-out: Vdss
[8] = AUC in rat at 1 mg/kg, iv; format: ADME, organism-based; set-up: dose 1 mg/kg, route intravenous; conditions: plasma
[9] = AUC in rat at 5 mg/kg, po; format: ADME, organism-based; set-up: dose 5 mg/kg, route oral; conditions: plasma
Outline: (§1)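 Oral PK: rat dosed 5 mg/kg PO as solution; mouse dosed 25 mg/kg PO as suspension. Plasma AUC (μM·h) and bioavailability F (%) determined.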

[10] = Oral bioavailability in rat at 5 mg/kg; format: ADME, organism-based; conditions: in vivo; outline: as §1
[11] = molecular target: T1, Dual specificity mitogen-activated protein kinase kinase 1 (Homo sapiens, UniProt Q02750); test: Inhibition of MEK1-mediated ERK1 phosphorylation after 30 mins by HTRF assay
T1 sequence (Q02750 whole entry): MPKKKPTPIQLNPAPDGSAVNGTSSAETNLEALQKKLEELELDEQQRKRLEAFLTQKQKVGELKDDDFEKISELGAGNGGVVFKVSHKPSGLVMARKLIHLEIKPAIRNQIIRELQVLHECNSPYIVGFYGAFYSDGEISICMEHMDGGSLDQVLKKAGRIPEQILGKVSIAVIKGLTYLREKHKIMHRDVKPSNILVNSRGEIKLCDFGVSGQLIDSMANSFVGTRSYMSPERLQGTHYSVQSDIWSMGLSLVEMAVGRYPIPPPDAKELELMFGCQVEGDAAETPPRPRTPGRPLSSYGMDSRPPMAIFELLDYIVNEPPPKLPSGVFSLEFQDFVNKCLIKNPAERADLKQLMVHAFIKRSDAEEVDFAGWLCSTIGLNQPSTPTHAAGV

[12] = Ratio of EC50 for human HCT116 cells to IC50 for MEK1-mediated ERK1 phosphorylation; set-up: species or system HCT-116
[13] = Ratio of EC50 for human A375 cells to IC50 for MEK1-mediated ERK1 phosphorylation; set-up: species or system A-375
[14] = molecular target: T1, Dual specificity mitogen-activated protein kinase kinase 1; test: Inhibition of MEK1-mediated ERK1 phosphorylation in human A375 cells after 2 hrs by immunofluorescence high content imaging
[15] = molecular target: T1, Dual specificity mitogen-activated protein kinase kinase 1; test: Inhibition of MEK1-mediated ERK1 phosphorylation in human HCT116 cells after 2 hrs by immunofluorescence high content imaging
[16] = Plasma protein binding in mouse; format: ADME, cell-free; conditions: read-out: PPB (converted)
[17] = Half life in mouse at 1 mg/kg, iv; format: ADME, organism-based; set-up: dose 1 mg/kg, route intravenous; conditions: in vivo
[18] = Volume of distribution at steady state in mouse at 1 mg/kg, iv; format: ADME, organism-based; set-up: dose 1 mg/kg, route intravenous; conditions: in vivo, read-out: Vdss
[19] = (§2) AUC in mouse at 1 mg/kg, iv; format: ADME, organism-based, Plasma; set-up: dose 1 mg/kg, route intravenous; conditions: plasma
[20] = (§3) AUC in mouse at 25 mg/kg, po; format: ADME, organism-based, Plasma; set-up: dose 25 mg/kg, route oral; conditions: plasma; outline: as §1
Mus musculus [21] = test: Oral bioavailability in mouse at 25 mg/kg; format: ADME, organism-based; conditions: in vivo; outline: as §1
[22] = Clearance in mouse at 1 mg/kg, iv; format: ADME, organism-based; set-up: dose 1 mg/kg, route intravenous; conditions: in vivo
HCT-116 [23] = test: Antitumor activity against human HCT116 cells xenografted in nude nu/nu mouse assessed as tumor growth inhibition at 5 mg/kg, po administered QD for 3 weeks relative to vehicle-treated control; format: functional
Outline: (§4)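 HCT116 colorectal xenografts in nude mice; animals randomized, dosed orally once daily for 3 weeks at 5, 25 or 75 mg/kg vs vehicle. Tumor volume and body weight tracked; animals euthanized at tumor volume >2000 mm³ or body weight loss >20%.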

Rattus norvegicus [24] = species on record: Rattus norvegicus; test: Unbound clearance in rat; format: ADME, organism-based; conditions: in vivo
Rattus norvegicus [25] = test: Unbound AUC in po dosed rat; format: ADME, organism-based; conditions: in vivo
[26] = Permeability from apical to basal side of MDCK cells; format: ADME, cell-based, Canis lupus familiaris; conditions: dog, read-out: permeability
Outline: (§5)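 MDCK monolayer permeability measured in A→B and B→A directions, expressed as ×10⁻⁶ cm/s; efflux ratio taken as B:A over A:B.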

[27] = Efflux ratio of permeability from basal to apical to apical to basal side of MDCK cells; format: ADME, cell-based, Canis lupus familiaris; conditions: dog; outline: as §5
[28] = Permeability from basal to apical side of MDCK cells; format: ADME, cell-based, Canis lupus familiaris; conditions: dog, read-out: permeability; outline: as §5
[29] = Half life in mouse at 25 mg/kg, po; format: ADME, organism-based; set-up: dose 25 mg/kg, route oral; conditions: in vivo
Mus musculus [30] = test: as §2; format: ADME, organism-based, Plasma; set-up: dose 1 mg/kg, route intravenous; conditions: in vivo
Mus musculus [31] = test: as §3; format: ADME, organism-based, Plasma; set-up: dose 25 mg/kg, route oral; conditions: in vivo; outline: as §1
[32] = Solubility of the compound at pH 6.5; format: physicochemical; conditions: buffer
Outline: (§6)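 Solubility measured in aqueous buffer at pH 6.5 and in fasted-state simulated intestinal fluid (FASSIF), expressed in […].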

[33] = Solubility of the compound in fasted state simulated intestinal fluid; format: physicochemical; outline: as §6
Rattus norvegicus [34] = test: Drug metabolism in rat assessed as glucuronidation at 5 mg/kg, po; format: ADME, organism-based; set-up: dose 5 mg/kg, route oral; conditions: in vivo
Rattus norvegicus [35] = test: Drug metabolism in rat assessed as hydroxamate cleavage at 5 mg/kg, po; format: ADME, organism-based; set-up: dose 5 mg/kg, route oral; conditions: in vivo
Mus musculus [36] = test: Toxicity in nude nu/nu mouse bearing human HCT116 xenograft assessed as body weight loss at 5 mg/kg, po administered QD for 3 weeks relative to vehicle-treated; format: organism-based; set-up: dose 5 mg/kg, route oral; conditions: in vivo, 504 h; outline: as §4
HCT-116 [37] = test: Antitumor activity against human HCT116 cells xenografted in nude nu/nu mouse assessed as tumor growth inhibition at 25 and 75 mg/kg, po administered QD for 3 weeks relative to vehicle-treated; format: functional, organism-based; set-up: dose 75 mg/kg; outline: as §4
Mus musculus [38] = test: Toxicity in nude nu/nu mouse bearing human HCT116 xenograft assessed as body weight loss at 75 mg/kg, po administered QD for 3 weeks relative to vehicle-treated; format: organism-based; set-up: dose 75 mg/kg, route oral; conditions: in vivo, 504 h; outline: as §4
Mus musculus [39] = test: Inhibition of MEK-mediated ERK1/2 Thr185/Tyr187 phosphorylation in human HCT116 cells xenografted in nude nu/nu mouse at 25 mg/kg, po administered as single dose after 8 hrs relative to vehicle-treated control; format: functional; conditions: HCT-116, 8 h
Cytochrome P450 2C9 = Cytochrome P450 2C9 (Homo sapiens, UniProt P11712); test: Inhibition of CYP2C9; format: ADME
Cytochrome P450 2C9, sequence (P11712 whole entry): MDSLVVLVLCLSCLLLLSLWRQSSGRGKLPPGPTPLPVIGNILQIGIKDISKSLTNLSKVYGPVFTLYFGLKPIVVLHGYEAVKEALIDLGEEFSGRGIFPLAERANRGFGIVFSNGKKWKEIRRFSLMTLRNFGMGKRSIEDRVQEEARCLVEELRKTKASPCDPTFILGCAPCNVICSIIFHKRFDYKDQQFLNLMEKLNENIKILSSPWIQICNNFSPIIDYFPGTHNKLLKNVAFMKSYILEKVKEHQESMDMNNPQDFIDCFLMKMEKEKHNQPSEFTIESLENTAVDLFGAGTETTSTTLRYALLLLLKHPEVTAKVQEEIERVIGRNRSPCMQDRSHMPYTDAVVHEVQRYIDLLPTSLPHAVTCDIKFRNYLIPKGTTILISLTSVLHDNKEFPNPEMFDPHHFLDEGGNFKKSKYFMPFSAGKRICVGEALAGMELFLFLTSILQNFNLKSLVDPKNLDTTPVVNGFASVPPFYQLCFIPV

Cytochrome P450 2C19 = Cytochrome P450 2C19 (Homo sapiens, UniProt P33261); test: Inhibition of CYP2C19; format: ADME
Cytochrome P450 2C19, sequence (P33261 whole entry): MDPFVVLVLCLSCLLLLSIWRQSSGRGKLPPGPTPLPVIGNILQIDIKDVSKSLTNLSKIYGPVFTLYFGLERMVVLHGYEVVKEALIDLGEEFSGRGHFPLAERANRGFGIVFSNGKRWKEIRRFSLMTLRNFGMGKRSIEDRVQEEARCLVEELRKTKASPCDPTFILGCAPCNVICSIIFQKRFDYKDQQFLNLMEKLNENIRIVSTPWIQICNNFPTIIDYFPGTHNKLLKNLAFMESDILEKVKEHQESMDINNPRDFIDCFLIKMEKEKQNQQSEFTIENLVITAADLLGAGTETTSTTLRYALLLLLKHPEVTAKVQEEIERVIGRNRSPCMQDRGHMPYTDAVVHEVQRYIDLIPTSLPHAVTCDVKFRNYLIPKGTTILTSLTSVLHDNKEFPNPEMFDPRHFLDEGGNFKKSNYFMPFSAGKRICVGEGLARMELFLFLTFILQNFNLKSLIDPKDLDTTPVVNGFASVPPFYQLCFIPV

SMILES: O=C(NOC[C@H](O)CO)c1oc2ccncc2c1Nc1ccc(I)cc1F
EC50 (HCT-116 [1]): 314 nM | EC50 (A-375 [2]): 264 nM

SMILES: O=C(NOCC1CC1)c1ccc2[nH]ncc2c1Nc1ccc(I)cc1F
EC50 (HCT-116 [1]): 127 nM | EC50 (A-375 [2]): 9 nM

SMILES: O=C(NOCCO)c1ccc2[nH]ncc2c1Nc1ccc(Br)cc1F
EC50 (HCT-116 [1]): 193 nM | EC50 (A-375 [2]): 19 nM | Ratio EC50 (A-375 [3]): 8 | fraction unbound [4]: 0.035 | clearance [5]: 54 mL/min/kg | half-life [6]: 0.36 h | Vd [7]: 1.5 L/kg | AUC [8]: 0.75 µM·h | AUC [9]: 1.29 µM·h | bioavailability [10]: 34% | IC50 [11]: 125 nM | Ratio [12]: 1.5 | Ratio [13]: 0.15 | EC50 [14]: 6.4 nM | EC50 [15]: 3.4 nM

SMILES: C[C@H](O)CONC(=O)c1oc2c(F)cncc2c1Nc1ccc(I)cc1F
EC50 (HCT-116 [1]): 175 nM | EC50 (A-375 [2]): 23 nM | Ratio EC50 (A-375 [3]): 8 | fraction unbound [16]: 0.016 | half-life [17]: 2.3 h | Vd [18]: 0.71 L/kg | AUC [19]: 4.42 µM·h | AUC [20]: 192 µM·h | F (Mus musculus [21]): 173% | IC50 [11]: 35 nM | clearance [22]: 7.7 mL/min/kg | Activity (HCT-116 [23]): Active | Ratio [12]: 5 | Ratio [13]: 0.65 | EC50 [14]: 7.2 nM | EC50 [15]: 4 nM

SMILES: CCONC(=O)c1ccc2[nH]ncc2c1Nc1ccc(I)cc1F
EC50 (HCT-116 [1]): 132 nM | EC50 (A-375 [2]): 4.9 nM | IC50 [11]: 93 nM | EC50 [14]: 2.4 nM | EC50 [15]: 1.3 nM

SMILES: O=C(NCCCO)c1ccc2[nH]ncc2c1Nc1ccc(I)cc1F
IC50 [11]: > 10000 nM

More lines, in order of falling EC50 (HCT-116 [1]), values ahead:

EC50 (HCT-116 [1]): 62 nM | EC50 (A-375 [2]): 10 nM | fraction unbound [4]: 0.008 | clearance [5]: 15 mL/min/kg | half-life [6]: 1.6 h | Vd [7]: 0.97 L/kg | AUC [8]: 2.2 µM·h | AUC [9]: 5.7 µM·h | bioavailability [10]: 51% | IC50 [11]: 20 nM | CL free (Rattus norvegicus [24]): 1875 mL/min/kg | fAUC (Rattus norvegicus [25]): 0.046 µM·h | EC50 [14]: 1.1 nM | EC50 [15]: 0.9 nM
SMILES: O=C(NOC[C@H](O)CO)c1ccc2cnsc2c1Nc1ccc(I)cc1F
Ratio [12]: 2.9 | Ratio [13]: 0.47

EC50 (HCT-116 [1]): 44 nM | EC50 (A-375 [2]): 7 nM | inhibition (INH) (Cytochrome P450 2C9): Not Active | inhibition (INH) (Cytochrome P450 2C19): Not Active
SMILES: O=C(NOCCO)c1ccc2cnsc2c1Nc1ccc(I)cc1F

EC50 (HCT-116 [1]): 31 nM | EC50 (A-375 [2]): 12 nM | Papp A→B [26]: 2 ×10⁻⁶ cm/s | IC50 [11]: 15 nM | efflux ratio [27]: 3.5 | Papp B→A [28]: 7.1 ×10⁻⁶ cm/s | EC50 [14]: 3.7 nM | EC50 [15]: 0.4 nM
SMILES: O=C(NOC[C@H](O)CO)c1ccc2[nH]ncc2c1Nc1ccc(I)cc1F
Ratio [12]: 2 | Ratio [13]: 0.8

EC50 (HCT-116 [1]): 16 nM | EC50 (A-375 [2]): 2 nM | fraction unbound [4]: 0.039 | clearance [5]: 36 mL/min/kg | half-life [6]: 1.4 h | Vd [7]: 2.4 L/kg | AUC [8]: 1.01 µM·h | AUC [9]: 1.06 µM·h | bioavailability [10]: 21% | fraction unbound [16]: 0.03 | half-life [17]: 0.6 h | half-life [29]: 2.9 h | Vd [18]: 2 L/kg | AUC (Mus musculus [30]): 0.41 µM·h | AUC (Mus musculus [31]): 1.96 µM·h | F (Mus musculus [21]): 94% | solubility [32]: 80 µg/mL (≈ 175 µM) | solubility [33]: 180 µg/mL (≈ 395 µM) | Papp A→B [26]: 9.9 ×10⁻⁶ cm/s | Drug metabolism (Rattus norvegicus [34]): Active | Papp B→A [28]: 13.8 ×10⁻⁶ cm/s | clearance [22]: 88 mL/min/kg | Drug metabolism (Rattus norvegicus [35]): Active | CL free (Rattus norvegicus [24]): 923 mL/min/kg | fAUC (Rattus norvegicus [25]): 0.04 µM·h
SMILES: O=C(NOCCO)c1ccc2[nH]ncc2c1Nc1ccc(I)cc1F
inhibition in vivo at 5 mg/kg (HCT-116 [23]; HCT-116, 504 h, read-out: GI): 94% | Activity (Mus musculus [36]): Non-toxic | growth inhibition (GI) (HCT-116 [37]): Active | Activity (Mus musculus [38]): 10% | inhibition in vivo at 25 mg/kg (Mus musculus [39]): 70%
